The campaign covered roughly 2,900 compounds. About 1,900 (66%) were called active. So high a share suggests a set chosen from earlier hits. A selection follows. A number with no mark means an inactive call.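 How the source made its calls: active means mean inhibition across replicates above the hit cutoff set in the primary screen (cut at about 8.5% in these data); inactive means the rest.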
The compounds below were run against Disintegrin and metalloproteinase domain-containing protein 17 (Homo sapiens) (UniProt P78536) (assay: ADAM17 inhibitors, hit retest, confirmation, biochemical, QFRET peptide cleavage (AID 743257;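 further: 0% = DMSO wells and 100% = marimastat wells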)). Conditions: recombinant ADAM17, EDANS/DABCYL QFRET peptide cleavage; at 6.95 µM; stronger effect = higher value.
Sequence of Disintegrin and metalloproteinase domain-containing protein 17 (Homo sapiens) (P78536 215-824 limits assumed): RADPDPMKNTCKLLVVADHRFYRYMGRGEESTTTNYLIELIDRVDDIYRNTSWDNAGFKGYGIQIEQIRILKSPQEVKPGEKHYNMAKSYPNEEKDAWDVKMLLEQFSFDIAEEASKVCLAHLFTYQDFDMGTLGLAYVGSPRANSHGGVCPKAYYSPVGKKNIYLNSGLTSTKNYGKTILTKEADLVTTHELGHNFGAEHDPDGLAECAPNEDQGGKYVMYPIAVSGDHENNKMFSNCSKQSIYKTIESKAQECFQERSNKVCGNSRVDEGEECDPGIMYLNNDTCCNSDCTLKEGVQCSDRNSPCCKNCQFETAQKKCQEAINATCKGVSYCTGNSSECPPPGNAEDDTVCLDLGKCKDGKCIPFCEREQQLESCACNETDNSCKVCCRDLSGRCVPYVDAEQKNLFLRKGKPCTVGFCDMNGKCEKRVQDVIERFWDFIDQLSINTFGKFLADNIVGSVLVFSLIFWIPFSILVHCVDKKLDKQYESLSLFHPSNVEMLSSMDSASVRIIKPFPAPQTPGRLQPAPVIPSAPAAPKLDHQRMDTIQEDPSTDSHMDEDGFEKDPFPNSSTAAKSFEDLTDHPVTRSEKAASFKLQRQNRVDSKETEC
Outline: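 Test system: human ADAM17 enzyme, FRET peptide cleavage; medium: 50 mM HEPES buffer, pH 7.5, with 0.01% Brij; incubation: 30 min preincubation plus 3 h reaction at 25 °C; measured by: fluorescence at ex 359 nm, em 460 nm; control set: DMSO and 1 µM marimastat control wells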

Structure (SMILES) | inhibition
O=C(Cc1ncc(C(F)(F)F)cc1Cl)Nc1cccc(Br)c1 | 5.32%
Cc1cc(C)cc(NC(=S)NCCc2c[nH]c3ccccc23)c1 | 8.25%
O=C(c1ccccc1)N1CCN(c2ccc([N+](=O)[O-])c(NCc3ccco3)c2)CC1 | 9.37% (active)
COc1cc(NC(=O)CCS(=O)(=O)c2ccc3c(c2)oc(=O)n3C)cc(OC)c1 | 6.47%
CC(C)(C)OC(=O)CNC(=O)c1[nH]cnc1C(=O)N[C@@H](Cc1ccccc1)C(=O)OCc1ccccc1 | 20.1% (active)
CN(C)c1ccc(NC(=O)NC2CCCCN(Cc3ccc(Cl)cc3)C2=O)cc1 (centres undefined) | 3.4%
O=C(COC(=O)CCCSc1nc2ccccc2[nH]1)Nc1ccc(Oc2ccccc2)cc1 | 21.9% (active)
COc1ccc(S(=O)(=O)N2CCCCC2)cc1Br | 10.9% (active)
NNC(=O)C1CCCn2c1nc1sc3c(c1c2=O)CCCC3 (centres undefined) | 1.06%
Cc1ccc(Cn2nnc3c(=O)[nH]c(C4CCN(S(=O)(=O)/C=C/c5ccccc5)CC4)nc32)cc1 | 20.1% (active)
CN(C(=O)c1cccc(NC(=O)Cc2cccc([N+](=O)[O-])c2)c1)C1CCCCC1 | 8.38%
CCCN(CC(=O)NC(=O)NC1CCCCC1)CC(=O)Nc1cc(Cl)ccc1Cl | 17.5% (active)
O=C1[C@H]2[C@@H](c3ccc(C(F)(F)F)cc3)N[C@]3(CCCN(Cc4ccc(Br)cc4)C3=O)[C@H]2C(=O)N1Cc1ccccc1 | 19.6% (active)
O=C(CSc1nc(Nc2ccccc2)nc(N2CCOCC2)n1)Nc1cc(Cl)ccc1O | 18.7% (active)
COC(=O)N(C)C[C@@H]1OCc2cnnn2CCCC(=O)N([C@@H](C)CO)C[C@@H]1C | 0.27%
COc1ccc(CN(C)C(=O)CC(c2ccccc2)c2ccccc2)cc1 | 5.73%
CCn1c(Cc2cccs2)nnc1SCC(=O)c1ccc(C)cc1 | 2.25%
Cc1ccc(C(=O)Nc2ccc(C)c(S(=O)(=O)N(C)C)c2)s1 | 10.8% (active)
COCCNC(=O)C(c1ccc(C)o1)N(Cc1ccccc1)C(=O)Cn1nnc2ccccc21 (centres undefined) | 1.74%
O=C(Nn1c(SCc2ccc([N+](=O)[O-])cc2)nc2ccccc2c1=O)c1ccc(F)cc1 | 16.4% (active)
COc1ccc(C(=O)NN2C(=O)C3C(c4ccccc4)C=CC(c4ccccc4)C3C2=O)cc1 (centres undefined) | 14% (active)

Structure (SMILES) | inhibition
Cc1cc(NC(=O)CN2C(=O)NC(CC(C)C)C2=O)no1 (centres undefined) | 15.1% (active)
CCc1cccc(NC(=O)COC(=O)C2CCN(c3ccc(C(F)(F)F)cn3)CC2)c1 | 16.5% (active)
CC(=O)Nc1ccc(S(=O)(=O)N2CCN(CCCOc3cc(C)ccc3C)CC2)cc1 | 9.43% (active)
CC(C)Oc1cc(F)ccc1-c1cc(C(=O)Nc2cccc(Cl)c2)[nH]n1 | 14.6% (active)
Cc1ccc(-c2nnc(SCC(=O)Nc3ccc(Oc4ccccc4)cc3)n2Cc2ccco2)cc1 | 18.5% (active)
CC1(C)C=Cc2c(ccc3c2OC[C@@H](c2ccc(O)cc2O)C3)O1 | 12.3% (active)
Cc1ccc(OCc2nnc(SC/C=C/c3ccccc3)n2Cc2ccco2)cc1 | 12.5% (active)
COc1ccc(CC(N)c2csc(NC(=O)NC(c3ccccc3)c3ccccc3)n2)cc1 (centres undefined) | 3.55%
Cc1onc(C(=O)NN)c1-c1csc(COc2ccccc2)n1 | 3.32%
COc1ccc(C(N)c2csc(NC(=O)Nc3cccc(C(F)(F)F)c3)n2)cc1 (centres undefined) | 6.58%
C=CC[C@H](CC(=O)N(CCO)Cc1ccccc1)C(=O)N[C@@H](COC(=O)[C@@H](CC=C)Cc1ccc(F)cc1)Cc1ccccc1 | 14.8% (active)
COC(=O)c1c(C)[nH]c(C(=O)/C=C/c2ccc(Cl)cc2)c1C | -5.64%
COc1cccc(NC(=O)C2C(c3ccccc3)C2(Cl)Cl)c1 (centres undefined) | 19.5% (active)
Cn1c(=O)c2c(nc(N/N=C/c3cccs3)n2Cc2ccc(Br)cc2)n(C)c1=O | -12%
CC[C@@]12C(=O)N(c3ccccc3)C(=O)N1[C@H](c1ccc(Br)cc1)[C@@H]1C(=O)N(C(C)(C)C)C(=O)[C@@H]12 | 2.65%
Cc1ccc(S(=O)(=O)NCCSc2ccccc2)cc1[N+](=O)[O-] | 7.81%
C#CCN(C[C@H]1[C@H](OC(=O)NC2CCCC2)[C@H](OC(=O)NC2CCCC2)C[C@H]2C(=O)N(c3ccccc3)C(=O)[C@@H]12)S(=O)(=O)c1ccc(C)cc1 | 8.59%
CC(C)(C)N1C(=O)[C@H]2[C@@H](c3ccc(Br)cc3)N3C(=O)N(c4cccc(Cl)c4)C(=O)[C@@]3(C)[C@H]2C1=O | 12.8% (active)
COc1ccc(C(CNC(=O)c2cc(S(=O)(=O)Nc3cccc(C)c3)ccc2C)N2CCCC2)cc1 (centres undefined) | 2.1%
N#C/C(=C/c1ccc(N2CCCCC2)o1)C(=O)NCCc1c[nH]c2ccccc12 | 10.2% (active)
CS(=O)(=O)Nc1cccc(C2=NN(S(=O)(=O)c3ccccc3)C(c3cccs3)C2)c1 (centres undefined) | 6.85%

Structure (SMILES) | inhibition
COc1ccc(C(=O)C2CCCN(S(=O)(=O)c3cccc(C)c3)C2)c(C)c1 (centres undefined) | 6.46%
O=C(OCc1ccc(-c2ccccc2)cc1)c1cccc(O)c1 | 15.7% (active)
C=C(C)COc1ccc(-c2n[nH]c(C)c2-c2ccccc2)c(O)c1 | 20.8% (active)
Cc1sc2nc(SCC(=O)c3ccc(O)c(O)c3)n(Cc3ccco3)c(=O)c2c1C | 12.6% (active)
CCOc1ccccc1CNS(=O)(=O)c1cc(-c2cc(C)no2)ccc1C | 3.8%
O=C(CC1SC(=Nc2ccccc2)N(Cc2ccccn2)C1=O)Nc1cccc(Cl)c1 (centres undefined) | 18.4% (active)
Cc1ccc(-c2n[nH]c(=S)n2/N=C/c2cc3c(cc2[N+](=O)[O-])OCO3)cc1 | 4.12%
COc1ccc([C@@H]2[C@@H]3C(=O)N(C(C)(C)C)C(=O)[C@@H]3[C@]3(Cc4ccccc4)C(=O)N(c4cccc(Br)c4)C(=O)N23)cc1 | 14.3% (active)
CN(C)S(=O)(=O)c1cccc(NC(=O)COC(=O)C2(c3ccccc3F)CCCC2)c1 | 14.1% (active)
COc1ccc(-c2ccc(CN3C(CC(C)C)C(=O)N(Cc4cn(CC5CCCCC5)nn4)CCS3(=O)=O)cc2)cc1 (centres undefined) | 13.1% (active)
CC(C)N(C(=O)[C@H]1C[C@H](CC(=O)NC(C)(C)C)C(=O)N2CCc3c([nH]c4ccc(Cl)cc34)[C@]12C)C(C)C | 8.88% (active)
Cc1ccc(OCCOCCOc2ccc(Br)cc2/C=N\NC(=O)c2ccncc2)cc1 | 16.2% (active)
COc1cccc(CNc2nc(C(F)(F)F)nc3ccccc23)c1 | 7.14%
COc1ccc(-c2cc(C3CCN(c4ncccc4[N+](=O)[O-])CC3)[nH]n2)cc1 | 13.2% (active)
CCOc1ccc(OCC)c(-c2c(=O)n(OCc3ccc(Cl)cc3)c3ccccc3[n+]2[O-])c1 | 2.59%
FC(F)(F)Oc1ccccc1C(c1nnnn1C1CCCCC1)N1CCN(C/C=C/c2ccccc2)CC1 (centres undefined) | 10.2% (active)
NS(=O)(=O)c1ccc(NC(=O)COC(=O)C2(c3ccc(F)cc3)CCCC2)cc1 | 14.4% (active)
CCOC(=O)c1c(Cc2ccc(Cl)cc2)c[nH]c1C | 9.85% (active)
COc1ccc(S(=O)(=O)N2CCN(C(C)C(=O)Nc3ccc(C(C)C)cc3)CC2)cc1 (centres undefined) | 10.8% (active)
CCCCCC(=O)N1C[C@H](O)[C@@H](n2cc(COC(=O)c3ccccc3)nn2)C[C@@H]1c1ccc(C)cc1 | 13.5% (active)
COc1cc(/C=N/n2c(C)n[nH]c2=S)ccc1OCc1ccccc1 | 0.43%

Structure (SMILES) | inhibition
COc1ccc(Cn2cc(CN3CCS(=O)(=O)N(Cc4ccc(-c5cccc(Cl)c5)cc4)C(C)C3=O)nn2)cc1 (centres undefined) | 11.2% (active)
C=CCC[C@@H](Cc1ccc(F)cc1)C(=O)OC[C@H](Cc1c[nH]c2ccccc12)NC(=O)[C@@H](CC=C)CC(=O)N(CCO)Cc1ccccc1 | 16.9% (active)
O=C1NC(=O)C(c2ccc(Cl)cc2)N1 (centres undefined) | 13.7% (active)
O=C(Cc1ccc(Cl)c(Cl)c1)Nc1ccc(SC(F)F)cc1 | 25.1% (active)
CCCn1nc(C(=O)NNC(=O)CSCC(=O)Nc2cc(C)on2)c2ccccc2c1=O | 0.67%
C=CC(COCc1ccccc1)N(CC(=O)OC)S(=O)(=O)c1cc(Br)ccc1OC (centres undefined) | 10.1% (active)
CCOC(=O)c1cccc(NC(=O)CN(C)S(=O)(=O)c2ccc(-c3cocn3)s2)c1 | 6.09%
CC(C)C(=O)Nc1cccc(NC(=S)NC(=O)C(c2ccccc2)c2ccccc2)c1 | 17.6% (active)
O=C(C[C@H]1C(=O)N(c2ccc(F)c(F)c2)C[C@@H]1Cc1ccccc1)Nc1ccccc1 | 14.1% (active)
COc1cccc(/C=N/NC(=O)c2cccc([N+](=O)[O-])c2)c1OS(=O)(=O)c1ccc(C)cc1 | 13.8% (active)
CCN1C(=O)C(CC(=O)Nc2cc(C)ccc2C)SC1=Nc1ccc(S(N)(=O)=O)cc1 (centres undefined) | 7.07%
Cc1ccc(/C=N/NC(=O)CSc2nc3ccccc3o2)cc1 | 6%
CC(C)(C)OC(=O)N1CCC(NC(=O)c2[nH]cnc2C(=O)N[C@@H](Cc2ccccc2)C(=O)OCc2ccccc2)CC1 | 22.4% (active)
COC(C(=O)Nc1ccc(S(=O)(=O)Nc2ccc(C)c(C)c2)cc1)c1ccccc1 (centres undefined) | 13.7% (active)
Cn1nc(C(F)(F)F)c2cc(NC(=O)OCC(C)(C)C)sc21 | 10.8% (active)
CC(=O)Nc1ccc(S(=O)(=O)Oc2ccc(Br)cc2C(=S)N2CCOCC2)cc1 | 9.82% (active)
O=C(CSCc1ccc(Br)cc1)Nc1ccc(S(=O)(=O)N2CCCCCC2)cc1 | 12.6% (active)
C=CCC[C@@H](Cc1ccc(F)cc1)C(=O)O[C@H](CNC(=O)[C@H](CC=C)CC(=O)N(CCO)Cc1ccccc1)c1ccccc1 | 21.7% (active)
CCOc1ccc(N2C(=O)CC(N(CCc3ccc(OC)c(OC)c3)C(=S)Nc3ccccc3)C2=O)cc1 (centres undefined) | 2.05%
COc1ccc(CC(=O)c2ccc(O)cc2O)cc1OC | 1.45%
Cc1nnc(SCC(=O)Nn2cnnc2)s1 | 1%
